From ChEMBL document CHEMBL4138117, “Pentapeptides for the treatment of small cell lung cancer: Optimisation by Nind-alkyl modification of the tryptophan side chain” (Eur J Med Chem, 2017)
Active and inactive are the calls of the source. The calls are words filed in the database; no cut-off is given here. *1 amine or outer side, *2 acyl side, *3 side chain or, on linkers, in order; H or OH if unused. Where a SMILES comes first, the peptide text is derived from it. [ ]: non-standard residue; d: D form. X1 = C=CC(C)(C)n1cc(C[C@@H](N[*:1])C(=O)[*:2])c2ccccc21; dTrp(1-Bu) = CCCCn1cc(C[C@@H](N)C(=O)O)c2ccccc21; dNMeF = CN[C@H](Cc1ccccc1)C(=O)O

Columns and labels:
[1] = Drug metabolism in neat mouse plasma at 400 ug/ml by RP-HPLC method; assay type: ADME, cell-free; conditions: TDE = time-dependent effect
Method in brief: (§1)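 Peptide added to neat mouse plasma at 400 µg/ml and held at 37 °C. Aliquots taken at 0, 3, 24 and 48 h and analysed by RP-HPLC on a C8 column. Parent and degradation product(s) reported as relative percentage; n = 3.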

[2] = Metabolic stability in neat mouse plasma assessed as parent compound remaining at 400 ug/ml after 48 hrs by RP-HPLC method; assay type: ADME, cell-free; conditions: read-out: Stability; method in brief: as §1
DMS-79 [3] = assay: Cytotoxicity against human DMS79 cells assessed as decrease in cell viability after 48 hrs by resazurin dye-based assay; assay type: functional; conditions: DMS-79, 48 h
Method in brief: (§2)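 H69 and DMS79 suspension cells grown in 10% FBS/RPMI-1640 at 37 °C, 5% CO2. Seeded at 1 x 10^4 cells/well in triplicate and given peptide the same day at 0.1–30 µM final, diluted in 50% FBS/saline. After 48 h, resazurin (0.125 mg/ml in PBS) added for 5 h, then fluorescence read and % viability calculated. Three independent repeats; IC50 taken from dose-response curves.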

NCI-H69 [4] = assay: Cytotoxicity against human H69 cells assessed as decrease in cell viability after 48 hrs by resazurin dye-based assay; assay type: functional; conditions: NCI-H69, 48 h; method in brief: as §2
[5] = Retention time of the compound in mouse plasma at 400 ug/ml after 3 hrs by RP-HPLC method; assay type: ADME, cell-free; method in brief: as §1
[6] = Retention time of the compound in mouse plasma at 400 ug/ml after 48 hrs by RP-HPLC method; assay type: ADME, cell-free; method in brief: as §1
[7] = Drug metabolism in mouse plasma at 400 ug/ml after 48 hrs by mass spectrophotometric method; assay type: ADME, cell-free
[8] = Retention time of the compound in mouse plasma at 400 ug/ml after 24 hrs by RP-HPLC method; assay type: ADME, cell-free; method in brief: as §1
[9] = Metabolic stability in neat mouse plasma assessed as parent compound remaining at 400 ug/ml after 3 hrs by RP-HPLC method; assay type: ADME, cell-free; conditions: read-out: Stability; method in brief: as §1
[10] = Retention time of the compound in mouse plasma at 400 ug/ml measured immediately after compound addition by RP-HPLC method; assay type: ADME, cell-free; method in brief: as §1
[11] = Drug level in mouse plasma treated with (S)-2-((3R,6R,9S,12R)-3,9-dibenzyl-6,12-bis((1-butyl-1H-indol-3-yl)methyl)-4,7,10-trioxo-2,5,8,11-tetraazatridecanamido)-4-methylpentanamide at 400 ug/ml after 3 to 48 hrs by RP-HPLC method; assay type: ADME, cell-free; method in brief: as §1
[12] = Drug level in mouse plasma treated with (S)-2-((3R,6R,9S,12R)-3,9-dibenzyl-6,12-bis((1-butyl-1H-indol-3-yl)methyl)-4,7,10-trioxo-2,5,8,11-tetraazatridecanamido)-4-methylpentanamide at 400 ug/ml after 48 hrs by mass spectrophotometric method; assay type: ADME, cell-free
DMS-79 [13] = assay: Induction of apoptosis in human DMS79 cells assessed as viable cells at 2 uM after 24 hrs by Annexin V/SYTOX Blue staining-based flow cytometric method (reference value: 61.7 +/- 9.1%); assay type: functional; conditions: DMS-79, 24 h, read-out: Activity
[14] = Metabolic stability in CD1 mouse liver S9 fraction at 400 ug/ml after 1 to 3 hrs in presence of UDPGA, NADPH, GSH, PAPS by RP-HPLC method; assay type: ADME, subcellular
Method in brief: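 Male CD-1 mouse liver S9 fraction incubated with peptide as in the plasma study, at 37 °C. Reaction started by adding a 1:1:1:1 cofactor mix made in 200 mM Tris pH 7.4 with 2 mM MgCl2; final levels NADPH 1 mM, UDPGA 0.5 mM, GSH 0.05 mM, PAPS 0.05 mg/ml. Aliquots at 0, 1, 2 and 3 h analysed by RP-HPLC.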

[15] = Drug metabolism in mouse plasma assessed as formation of (3R,6R,9S,12R,15S)-3,9-dibenzyl-6,12-bis((1-butyl-1H-indol-3-yl)methyl)-15-isobutyl-4,7,10,13-tetraoxo-2,5,8,11,14-pentaazahexadecan-16-oic acid at 400 ug/ml after 48 hrs by mass spectrophotometric method; assay type: ADME, cell-free
DMS-79 [16] = assay: Induction of apoptosis in human DMS79 cells assessed as viable cells at 6 uM after 24 hrs by Annexin V/SYTOX Blue staining-based flow cytometric method (reference value: 61.7 +/- 9.1%); assay type: functional; conditions: DMS-79, 24 h, read-out: Activity
DMS-79 [17] = assay: Induction of apoptosis in human DMS79 cells assessed as early apoptotic cells at 2 uM after 24 hrs by Annexin V/SYTOX Blue staining-based flow cytometric method (reference value: 6.4 +/- 0.4%); assay type: functional
DMS-79 [18] = assay: Induction of apoptosis in human DMS79 cells assessed as late apoptotic cells at 6 uM after 24 hrs by Annexin V/SYTOX Blue staining-based flow cytometric method (reference value: 28.6 +/- 8.2%); assay type: functional
NCI-H69 [19] = assay: Induction of apoptosis in human H69 cells assessed as increase in necrotic cells at 6 uM after 48 hrs by acridine orange/ethidium bromide staining-based inverted fluorescence microscopic method; assay type: functional, cell-based
Method in brief: (§3)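 Cells seeded at 1 x 10^4 cells/well and treated with peptide at 6 µM final in complete medium for 48 h at 37 °C, 5% CO2, with an untreated control. Then 1:1 AO/EB mix (100 µg/ml of each dye in PBS) added and cells viewed by inverted fluorescence microscopy at 10x.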

NCI-H69 [20] = assay: Induction of apoptosis in human H69 cells assessed as increase in late apoptotic cells at 6 uM after 48 hrs by acridine orange/ethidium bromide staining-based inverted fluorescence microscopic method; assay type: functional, cell-based; method in brief: as §3
NCI-H69 [21] = assay: Induction of apoptosis in human H69 cells assessed as loss of plasma membrane integrity at 6 uM after 48 hrs by acridine orange/ethidium bromide staining-based inverted fluorescence microscopic method; assay type: functional, cell-based; method in brief: as §3
DMS-79 [22] = assay: Induction of apoptosis in human DMS79 cells assessed as increase in necrotic cells at 6 uM after 48 hrs by acridine orange/ethidium bromide staining-based inverted fluorescence microscopic method; assay type: functional, cell-based; method in brief: as §3
DMS-79 [23] = assay: Induction of apoptosis in human DMS79 cells assessed as necrotic cells at 6 uM after 24 hrs by Annexin V/SYTOX Blue staining-based flow cytometric method (reference value: 3.3 +/- 0.6%); assay type: functional
DMS-79 [24] = assay: Induction of apoptosis in human DMS79 cells assessed as necrotic cells at 2 uM after 24 hrs by Annexin V/SYTOX Blue staining-based flow cytometric method (reference value: 3.3 +/- 0.6%); assay type: functional
DMS-79 [25] = assay: Induction of apoptosis in human DMS79 cells assessed as early apoptotic cells at 6 uM after 24 hrs by Annexin V/SYTOX Blue staining-based flow cytometric method (reference value: 6.4 +/- 0.4%); assay type: functional
DMS-79 [26] = assay: Induction of apoptosis in human DMS79 cells assessed as loss of plasma membrane integrity at 6 uM after 48 hrs by acridine orange/ethidium bromide staining-based inverted fluorescence microscopic method; assay type: functional, cell-based; method in brief: as §3
DMS-79 [27] = assay: Induction of apoptosis in human DMS79 cells assessed as chromatin condensation at 6 uM after 48 hrs by acridine orange/ethidium bromide staining-based inverted fluorescence microscopic method; assay type: functional, cell-based; method in brief: as §3
DMS-79 [28] = assay: Induction of apoptosis in human DMS79 cells assessed as cell shrinkage at 6 uM after 48 hrs by acridine orange/ethidium bromide staining-based inverted fluorescence microscopic method; assay type: functional; method in brief: as §3
DMS-79 [29] = assay: Induction of apoptosis in human DMS79 cells assessed as viable cells after 24 hrs by Annexin V/SYTOX Blue staining-based flow cytometric method; assay type: functional, cell-based
[30] = Drug metabolism in mouse plasma assessed as formation of (3R,6R,9S,12R,15S)-3,9-dibenzyl-6-((1H-indol-3-yl)methyl)-12-((1-butyl-1H-indol-3-yl)methyl)-15-isobutyl-4,7,10,13-tetraoxo-2,5,8,11,14-pentaazahexadecan-16-oic acid at 400 ug/ml after 3 to 48 hrs by RP-HPLC method
DMS-79 [31] = assay: Induction of apoptosis in human DMS79 cells assessed as increase in late apoptotic cells at 6 uM after 48 hrs by acridine orange/ethidium bromide staining-based inverted fluorescence microscopic method; assay type: functional, cell-based; method in brief: as §3
DMS-79 [32] = assay: Induction of apoptosis in human DMS79 cells assessed as late apoptotic cells at 2 uM after 24 hrs by Annexin V/SYTOX Blue staining-based flow cytometric method (reference value: 28.6 +/- 8.2%); assay type: functional
NCI-H69 [33] = assay: Induction of apoptosis in human H69 cells assessed as cell shrinkage at 6 uM after 48 hrs by acridine orange/ethidium bromide staining-based inverted fluorescence microscopic method; assay type: functional; method in brief: as §3
NCI-H69 [34] = assay: Induction of apoptosis in human H69 cells assessed as chromatin condensation at 6 uM after 48 hrs by acridine orange/ethidium bromide staining-based inverted fluorescence microscopic method; assay type: functional, cell-based; method in brief: as §3

Drug metabolism [1]	Retention_time [5]	Retention_time [6]	Drug metabolism [7]	Retention_time [8]	Retention_time [10]	Stability [14]	SMILES	IC50 (DMS-79 [3])	IC50 (NCI-H69 [4])	Activity (NCI-H69 [19])	Activity (NCI-H69 [20])	Activity (NCI-H69 [21])	Activity (DMS-79 [22])	Activity (DMS-79 [26])	Activity (DMS-79 [27])	Activity (DMS-79 [28])	Activity (DMS-79 [31])	Activity (NCI-H69 [33])	Activity (NCI-H69 [34])	other results
Tde	24.89 min	24.86 min	Metabolite_Detected	24.86 min	24.62 min	–	C=CC(C)(C)n1cc(C[C@@H](NC(=O)[C@H](Cc2ccccc2)NC(=O)[C@@H](Cc2c[nH]c3ccccc23)NC(=O)[C@@H](Cc2ccccc2)NC)C(=O)N[C@@H](CC(C)C)C(N)=O)c2ccccc21 (H-[dNMeF][dW]F[X1]L-NH2)	4.37 µM	2.84 µM	–	–	–	–	–	–	–	–	–	–	remaining at 48 h, 400 ug/ml [2]: 35.9%; remaining at 3 h, 400 ug/ml [9]: 87.8%
–	25.3 min	25.27 min	Metabolite_Notdetected	25.29 min	25.36 min	–	CCCCn1cc(C[C@@H](NC(=O)[C@H](Cc2ccccc2)NC(=O)[C@@H](Cc2c[nH]c3ccccc23)NC(=O)[C@@H](Cc2ccccc2)NC)C(=O)N[C@@H](CC(C)C)C(=O)O)c2ccccc21 (H-[dNMeF][dW]F[dTrp(1-Bu)]L-OH)	> 30 µM	> 30 µM	–	–	–	–	–	–	–	–	–	–	Drug metabolism [11]: Metabolite_Detected; Drug metabolism [12]: Metabolite_Detected
Tde	25.29 min	25.23 min	–	25.26 min	25 min	Stable	CCCCn1cc(C[C@@H](NC(=O)[C@H](Cc2ccccc2)NC(=O)[C@@H](Cc2c[nH]c3ccccc23)NC(=O)[C@@H](Cc2ccccc2)NC)C(=O)N[C@@H](CC(C)C)C(N)=O)c2ccccc21 (H-[dNMeF][dW]F[dTrp(1-Bu)]L-NH2)	–	–	Active	Active	Active	Active	Active	Active	Active	Active	Active	Active	viability at 2 µM (DMS-79 [13]): 53.3%; Drug metabolism [15]: Metabolite_Detected; viability at 6 µM (DMS-79 [16]): 1%; Activity (DMS-79 [17]): 8%; Activity (DMS-79 [18]): 95.5%; Activity (DMS-79 [23]): 1.6%; Activity (DMS-79 [24]): 2.3%; Activity (DMS-79 [25]): 1.9%; Activity (DMS-79 [29]): Dose-dependent effect; Drug metabolism [30]: Metabolite_Detected; Activity (DMS-79 [32]): 36.4%
Tde	27.93 min	27.94 min	Metabolite_Notdetected	27.94 min	27.53 min	Stable	CCCCn1cc(C[C@@H](NC(=O)[C@H](Cc2ccccc2)NC(=O)[C@@H](Cc2cn(CCCC)c3ccccc23)NC(=O)[C@@H](Cc2ccccc2)NC)C(=O)N[C@@H](CC(C)C)C(N)=O)c2ccccc21 (H-[dNMeF][dTrp(1-Bu)]F[dTrp(1-Bu)]L-NH2)	–	–	Active	Active	Active	Active	Active	Active	Active	Active	Active	Active	–
–	–	–	–	–	–	–	CN[C@H](Cc1ccccc1)C(=O)N[C@H](Cc1c[nH]c2ccccc12)C(=O)N[C@@H](Cc1ccccc1)C(=O)N[C@H](Cc1c[nH]c2ccccc12)C(=O)N[C@@H](CC(C)C)C(N)=O (H-[dNMeF][dW]F[dW]L-NH2)	23 µM	30.7 µM	–	–	–	–	–	–	–	–	–	–	–
